Laboratory results reported in paper PMC5198934 (Saudi Journal of Biological Sciences, 2015).
Converted amounts (≈) assume the structure as drawn.

Columns and labels:
FRAP assay = settings: for FRAP (10 μg/mL): absorbance at 593 nm, 30 min, triplicate
How it was run: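 Working reagent: 300 mM acetate buffer pH 3.6, 10 mM TPTZ in 40 mM HCl, and 20 mM FeCl3·6H2O, mixed 10:1:1 and warmed to 37 °C. Methanolic samples reacted 30 min. Ascorbic acid in water used as standard, methanol as blank. Fe²⁺–TPTZ complex read at 593 nm. Triplicate, mean reported.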

[1] = DPPH radical scavenging assay; settings: 30 min, absorbance at 517 nm, triplicate, mean ± SD
How it was run: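 DPPH dissolved in methanol (180 µL) mixed with 20 µL methanolic compound solutions at 0.1, 1, 10 and 100 μg/mL. Mixture shaken, held 30 min at room temperature in dark, A517. Controls: methanol blank, ascorbic acid positive. Triplicate. % scavenging = (A blank − A test)/A blank × 100; IC50 from concentration–scavenging plot.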

[2] = ABTS radical scavenging assay; settings: 10 min, absorbance at 734 nm, triplicate, mean ± SD
How it was run: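 ABTS•+ formed from 7 mM ABTS in water plus 2.45 mM potassium persulfate, kept dark at room temperature 12–16 h, then diluted in methanol to A734 0.70 ± 0.02 at 30 °C. Methanolic compound dilutions (20 µL) added to 180 µL radical, 10 min in dark, A734. Controls: methanol blank, ascorbic acid reference. Fresh radical each run. Triplicate. % scavenging versus blank gives IC50.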

[3] = SRB cytotoxicity assay, MDCK cells; assay type: cell-based, canine; settings: dog
How it was run: (§1)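 HeLa cells were grown in DMEM; CaSki and MDCK in RPMI-1640. All media had 10% FBS and 1% antibiotic–antimycotic, at 37 °C, 5% CO2. Cells seeded at 5×10^3/well overnight, triplicate, then given four concentrations for 48 h. Untreated cells served as control. SRB staining: ice-cold 70% acetone fixation, 0.4% SRB, Tris solubilisation, A540. IC50 from cancer lines, CC50 from MDCK, TI derived.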

Hela cancer cell = assay: SRB anticancer assay, Hela cells; assay type: cell-based, Human
How it was run: as §1

Caski cancer cell = assay: SRB anticancer assay, Caski cells; assay type: cell-based
How it was run: as §1

Compound	FRAP absorption value (FRAP assay; Fe3+ reducing power) [nm]	FRAP (10 μg/mL) (FRAP assay)	IC50 DPPH [1] [mg/L]	IC50 ABTS [2] [mg/L]	CC50 at 48 h [3] [mg/L]	TI (therapeutic index) (Hela cancer cell; CC50 MDCK / IC50 Hela)	IC50 (Hela cancer cell; Homo sapiens, HeLa, 48 h, read-out: IC50 Hela) [mg/L]	TI (therapeutic index) (Caski cancer cell; CC50 MDCK / IC50 Caski)	IC50 (Caski cancer cell; Homo sapiens, Ca-Ski, 48 h, read-out: IC50 Caski) [mg/L]
O=C1O[C@H]([C@@H](O)CO)C(O)=C1O [Ascorbic acid]	2.140	2.140 ± 0.78	10.75 ± 0.66 (≈ 61 µM)	4.760 ± 0.05 (≈ 27 µM)					
COc1ccc2cc3[n+](cc2c1OC)CCc1cc2c(cc1-3)OCO2 [Berberine]		0.001 ± 0.66	33.16 ± 1.60	86.29 ± 2.11	113.8 ± 0.51	25.29	4.5 ± 0.08	20.17	5.64 ± 0.11
